Screening results as filed in PubChem.
This is one part of a sample in which hits are shown more often than they occur.
T cruzi growth-1: T. cruzi proliferation inhibition | inhibition, % at 8.34 µM | AID 624255 | 77,000 tested, 5.9% active | T. cruzi beta-gal in NIH3T3, GalScreen luminescence, 90 h;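 active = mean inhibition above about 93%, with at least 55% of replicates each passing it, limit read from the data, passing the limit was not always enough; inconclusive = only one of those two conditions holds; inactive = neither condition holds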
IDH1 R132H inh: inhibitors of human IDH1 R132H; inhibition, % at 10 µM; IDH1 R132H reductase, diaphorase/resazurin fluorescence, 60 min; O75874; 70,000 tested, 0.18% active; in the data active = inhibition above about 34%; inconclusive = no clear call, values can overlap the other calls; inactive = below about 11%
Target sequence (O75874 whole entry R132H): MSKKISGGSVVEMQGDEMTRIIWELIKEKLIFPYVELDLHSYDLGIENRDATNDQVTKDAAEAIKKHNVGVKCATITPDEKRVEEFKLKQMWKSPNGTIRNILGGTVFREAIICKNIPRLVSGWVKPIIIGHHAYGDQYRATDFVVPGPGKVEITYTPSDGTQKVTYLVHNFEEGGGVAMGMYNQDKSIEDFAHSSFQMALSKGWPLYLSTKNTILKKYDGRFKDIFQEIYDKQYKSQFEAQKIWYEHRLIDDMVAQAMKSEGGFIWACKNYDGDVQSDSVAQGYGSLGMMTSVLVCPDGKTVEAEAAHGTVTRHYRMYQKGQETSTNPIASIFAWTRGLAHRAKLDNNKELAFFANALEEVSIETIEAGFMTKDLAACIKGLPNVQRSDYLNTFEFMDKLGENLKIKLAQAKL
GASC1 inh: inhibitors of human demethylase GASC-1 KDM4C. Q9H3R0. GST-KDM4C 2-372, H3K9me3 peptide, LANCE TR-FRET. inhibition, % at 12.5 µM. 96,000 tested, 0.15% active. AID 720574;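 active = mean replicate inhibition above about 25%, with at least 55% of replicates also reaching it, limit read from the data, passing the limit was not always enough; inconclusive = only one of those two conditions met; inactive = neither condition met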
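System: N-terminal GST-fused human GASC-1 (KDM4C) fragment, residues 2-372 / Amount: 10 nM GST-KDM4C in enzyme reaction / Also added: H3K9me3 peptide with Fe(II)/2OG / Times: 30 min demethylation and 1 h detection at room temperature / Signal: LANCE TR-FRET / Read-out basis: Fall in 671/618 emission ratio as inhibition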
T cruzi growth-2: Trypanosoma cruzi proliferation inhibition; 5,600 tested, 72% active; shares compounds with T cruzi growth-1; inhibition, % at 8.35 µM; AID 651739; T. cruzi beta-gal in NIH3T3, GalScreen luminescence, 90 h;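 active = mean replicate inhibition above about 95% and at least 55% of replicates individually reaching it, limit read from the data; inconclusive = only one of the two criteria is met; inactive = neither criterion is met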
T cruzi growth-3: Trypanosoma cruzi proliferation inhibition. shares compounds with T cruzi growth-1. T. cruzi beta-gal in NIH3T3, GalScreen luminescence, 90 h. inhibition, % at 2.09 µM. 5,600 tested, 21% active;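 active = mean inhibition above about 95%, with at least 55% of replicates also reaching it, limit read from the data; inconclusive = meets just one of the two conditions; inactive = meets neither condition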
NIH3T3 tox: cytotoxicity in mouse NIH/3T3 fibroblasts. shares compounds with T cruzi growth-1. NIH/3T3 viability, CellTiter-Glo ATP luminescence, 90 h. cytotoxicity (signal decrease), % at 8.35 µM. 5,600 tested, 14% active;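 active = mean signal decrease across replicates above about 35% based on untreated-well scatter, with enough replicates individually passing, limit read from the data; inconclusive = no rule stated though some were filed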
NIH3T3 tox 2: kills mouse NIH/3T3 fibroblasts; shares compounds with T cruzi growth-1; NIH/3T3 viability, CellTiter-Glo ATP luminescence, 90 h; inhibition, % at 24.9 µM; 5,600 tested, 56% active;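 active = mean loss of cell viability signal at or above a set limit, and enough replicates individually reaching it; inconclusive = meets only the mean limit or only the replicate share; inactive = meets neither condition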
Of the large screens only hits and unclear results are named; the others gave an inactive call (follow-up assays come after a bar, where shown).

O=C(c1ccncc1)N1C[C@H]2[C@@H](c3ccccc31)[C@@H](CO)N2C(=O)Nc1ccc(F)cc1	none (no result: IDH1 R132H inh)
CCC(=O)N1C[C@@H](C)[C@@H](OC)CN(C)C(=O)c2ccc(NC(=O)c3ccc(F)cc3)cc2OC[C@H]1C	none
COc1ccc(CNC(=O)C2CCCCC2C(=O)O)cc1 (stereo unspecified)	none (no result: T cruzi growth-1, GASC1 inh)
O=C(CSc1nc2sc3c(c2c(=O)n1Cc1ccccc1)CCCCC3)c1ccccc1	none (no result: T cruzi growth-1, GASC1 inh)
CC(=O)c1c(C)nc(-c2ccc(Cl)cc2)nc1NC(=O)Cc1ccccc1	none (no result: T cruzi growth-1, GASC1 inh)
COC(=O)c1cc(OC)c(OC)cc1NC(=O)CSc1nc(C)cc(C(F)(F)F)c1C#N	none (no result: T cruzi growth-1, GASC1 inh)
C[C@H](CO)N1C[C@H](C)[C@@H](CN(C)Cc2cccc(F)c2)Oc2cc(-c3ccccc3)ccc2S1(=O)=O	T cruzi growth-1 106.8 (no result: IDH1 R132H inh) | T cruzi growth-2 inactive | T cruzi growth-3 inactive | NIH3T3 tox 43.4 | NIH3T3 tox 2 100.6
C[C@@H]1CN([C@@H](C)CO)C(=O)Cc2cc(NC(=O)C3CCCCC3)ccc2O[C@@H]1CN(C)Cc1ccc(Cl)c(Cl)c1	none
COc1ccccc1-c1ccc2c(c1)O[C@@H](CN(C)S(=O)(=O)c1ccccc1)[C@H](C)CN([C@@H](C)CO)S2(=O)=O	T cruzi growth-1 97.8 (no result: GASC1 inh) | T cruzi growth-2 104.4 | T cruzi growth-3 inactive | NIH3T3 tox 47.2 | NIH3T3 tox 2 37.6
C[C@@H]1CN([C@H](C)CO)S(=O)(=O)c2ccc(C3=CCCCC3)cc2O[C@H]1CN(C)C(=O)c1ccc(F)cc1	none
COc1ccccc1-c1ccc2c(c1)O[C@@H](CN(C)S(=O)(=O)c1ccccc1)[C@H](C)CN([C@H](C)CO)S2(=O)=O	T cruzi growth-1 inconclusive (no result: IDH1 R132H inh, GASC1 inh) | T cruzi growth-2 104.9 | T cruzi growth-3 inactive | NIH3T3 tox 37.1 | NIH3T3 tox 2 39.3
Cc1ccc(S(=O)(=O)N(C)C[C@H]2OCCCC[C@H](C)Oc3ccc(NC(=O)Nc4ccc(F)cc4)cc3C(=O)N([C@H](C)CO)C[C@H]2C)cc1	none (no result: T cruzi growth-1)
Cc1cc(C)cc(NC(=O)c2ccc(CSc3nnc(-c4cccc([N+](=O)[O-])c4)n3C)cc2)c1	none (no result: T cruzi growth-1, GASC1 inh)
O=C(C[C@@H]1C[C@@H]2c3cc(NC(=O)Nc4ccc(C(F)(F)F)cc4)ccc3O[C@@H]2[C@@H](CO)O1)NCc1ccc(Cl)cc1	T cruzi growth-1 111.7 | T cruzi growth-2 108.7 | T cruzi growth-3 inactive | NIH3T3 tox inactive | NIH3T3 tox 2 inactive
C[C@H]1CN([C@@H](C)CO)S(=O)(=O)c2ccc(C3=CCCCC3)cc2O[C@@H]1CN(C)C(=O)c1ccc(F)cc1	T cruzi growth-1 114.6 (no result: IDH1 R132H inh) | T cruzi growth-2 110.2 | T cruzi growth-3 102.4 | NIH3T3 tox 47.0 | NIH3T3 tox 2 95.9
Cc1ccc2oc(-c3cccc(NC(=O)COc4ccc5ccccc5c4)c3)nc2c1	none (no result: T cruzi growth-1, GASC1 inh)
C[C@@H]1CN([C@H](C)CO)S(=O)(=O)c2ccc(C#Cc3ccc(F)cc3)cc2O[C@@H]1CN(C)S(=O)(=O)c1ccc(F)cc1	T cruzi growth-1 inconclusive | T cruzi growth-2 inconclusive | T cruzi growth-3 111.9 | NIH3T3 tox inactive | NIH3T3 tox 2 70.7
C[C@H](CO)N1C[C@H](C)[C@H](CN(C)S(=O)(=O)c2ccc(Cl)cc2)OCCCC[C@H](C)Oc2ccc(NC(=O)Cc3ccccc3)cc2C1=O	T cruzi growth-1 105.4 (no result: IDH1 R132H inh) | T cruzi growth-2 99.9 | T cruzi growth-3 108.9 | NIH3T3 tox inactive | NIH3T3 tox 2 inactive
COc1cc(OC)c(NC(=O)CS(=O)(=O)c2ccccc2)cc1Cl	none (no result: T cruzi growth-1, GASC1 inh)
O=C(OC1C=C(CO)C2C(OC3OC(CO)C(O)C(O)C3O)OC=CC12O)c1ccc(O)cc1 (stereo unspecified)	none (no result: T cruzi growth-1, GASC1 inh)
O=C(Cn1cnc2ccccc2c1=O)Nc1ccccc1Br	none (no result: T cruzi growth-1, GASC1 inh)
